Assay results reported in ChEMBL document CHEMBL3244101, “2-, 3-, and 4-(alpha, alpha, beta, beta-tetrafluorophenethyl)benzylamines. A new class of antiarrhythmic agents” (J Med Chem, 1977).
Active and inactive are the calls of the source. The rule behind the calls is not given here.

How the values were obtained:
Canis familiaris [1] = test: Antiarrhythmic activity in anesthetized acute myocardial infarction dog model assessed as normal ECG complexes at 2.5 mg/kg, iv administered 10 mins prior to infarction measured during 1-hr postinfarction period (reference value: 19%); assay type: functional, Canis lupus familiaris, Heart
Summary of the method: (§1)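 Sclerosing agent (tetrafluorohexachlorobutane) injected into the anterior descending coronary artery to produce a multifocal ventricular arrhythmia. Single iv dose 10 min before infarction. Segmented ECG tracings over the 1 h after infarction were scored as the percentage of complexes of sinus origin (normal). Saline controls were run alongside.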

Canis familiaris [2] = test: Antiarrhythmic activity in anesthetized acute myocardial infarction dog model assessed as normal ECG complexes at 1.25 mg/kg, iv administered 10 mins prior to infarction measured during 1-hr postinfarction period (reference value: 19%); assay type: functional, Canis lupus familiaris, Heart; summary of the method: as §1
Canis familiaris [3] = test: Antiarrhythmic activity in anesthetized acute myocardial infarction dog model assessed as normal ECG complexes at 0.5 mg/kg, iv administered 10 mins prior to infarction measured during 1-hr postinfarction period (reference value: 19%); assay type: functional, Canis lupus familiaris, Heart; summary of the method: as §1
Canis familiaris [4] = test: Antiarrhythmic activity in iv dosed anesthetized acute myocardial infarction dog model assessed as protection against ventricular arrhythmia development administered 10 mins prior to infarction measured during 1-hr postinfarction period; assay type: functional, Canis lupus familiaris, Heart; conditions: Canis lupus familiaris, Heart; summary of the method: as §1
Canis familiaris [5] = test: Antiarrhythmic activity in anesthetized acute myocardial infarction dog model assessed as normal ECG complexes at 0.25 mg/kg, iv administered 10 mins prior to infarction measured during 1-hr postinfarction period (reference value: 19%); assay type: functional, Canis lupus familiaris, Heart; summary of the method: as §1
Canis familiaris [6] = test: Antiarrhythmic activity in anesthetized acute myocardial infarction dog model assessed as normal ECG complexes at 0.07 mg/kg, iv administered 10 mins prior to infarction measured during 1-hr postinfarction period (reference value: 19%); assay type: functional, Canis lupus familiaris, Heart; summary of the method: as §1
Canis familiaris [7] = test: Antiarrhythmic activity in anesthetized acute myocardial infarction dog model assessed as normal ECG complexes at 10 mg/kg, po administered 120 mins prior to infarction measured post-infarction; assay type: functional, Canis lupus familiaris, Heart
Summary of the method: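 Oral dosing 120 min before infarction in the same intracoronary tetrafluorohexachlorobutane arrhythmia model. Protection was read from ECG complexes after infarction, as the percentage that were normal.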

Canis familiaris [8] = test: Antiarrhythmic activity in anesthetized acute myocardial infarction dog model assessed as normal ECG complexes at 10 mg/kg, iv administered 10 mins prior to infarction measured during 1-hr postinfarction period (reference value: 19%); assay type: functional, Canis lupus familiaris, Heart; summary of the method: as §1
Canis familiaris [9] = test: Antiarrhythmic activity in anesthetized acute myocardial infarction dog model assessed as normal ECG complexes at 5 mg/kg, iv administered 10 mins prior to infarction measured during 1-hr postinfarction period (reference value: 19%); assay type: functional, Canis lupus familiaris, Heart; summary of the method: as §1
Canis familiaris [10] = test: Effect on cardiac conduction in anesthetized acute myocardial infarction dog model assessed as increase in PR interval at 2.5 mg/kg, iv administered 10 mins prior to infarction measured after 10 mins (reference value: 0 ms); assay type: functional, Canis lupus familiaris, Heart
Canis familiaris [11] = test: Effect on cardiac conduction in anesthetized acute myocardial infarction dog model assessed as increase in PR interval at 5 mg/kg, iv administered 10 mins prior to infarction measured after 10 mins (reference value: 0 ms); assay type: functional, Canis lupus familiaris, Heart
Canis familiaris [12] = test: Effect on cardiac conduction in anesthetized acute myocardial infarction dog model assessed as increase in PR interval at 10 mg/kg, iv administered 10 mins prior to infarction measured after 10 mins (reference value: 0 ms); assay type: functional, Canis lupus familiaris, Heart
Canis familiaris [13] = test: Effect on cardiac conduction in anesthetized acute myocardial infarction dog model assessed as increase in QT duration at 2.5 mg/kg, iv administered 10 mins prior to infarction measured after 10 mins (reference value: 2 ms); assay type: functional, Canis lupus familiaris, Heart
Canis familiaris [14] = test: Effect on cardiac conduction in anesthetized acute myocardial infarction dog model assessed as increase in QT duration at 5 mg/kg, iv administered 10 mins prior to infarction measured after 10 mins (reference value: 2 ms); assay type: functional, Canis lupus familiaris, Heart
Canis familiaris [15] = test: Effect on cardiac conduction in anesthetized acute myocardial infarction dog model assessed as increase in QT duration at 10 mg/kg, iv administered 10 mins prior to infarction measured after 10 mins (reference value: 2 ms); assay type: functional, Canis lupus familiaris, Heart
Canis familiaris [16] = test: Reduction in heart rate in anesthetized acute myocardial infarction dog model at 2.5 mg/kg, iv administered 10 mins prior to infarction (reference value: 6 bpm); assay type: functional, Canis lupus familiaris
Canis familiaris [17] = test: Reduction in heart rate in anesthetized acute myocardial infarction dog model at 5 mg/kg, iv administered 10 mins prior to infarction (reference value: 6 bpm); assay type: functional, Canis lupus familiaris
Canis familiaris [18] = test: Reduction in heart rate in anesthetized acute myocardial infarction dog model at 10 mg/kg, iv administered 10 mins prior to infarction (reference value: 6 bpm); assay type: functional, Canis lupus familiaris
Canis familiaris [19] = test: Antiarrhythmic activity in anesthetized acute myocardial infarction dog model assessed as normal ECG complexes at 0.06 mg/kg, iv administered 10 mins prior to infarction measured during 1-hr postinfarction period (reference value: 19%); assay type: functional, Canis lupus familiaris, Heart; summary of the method: as §1

| SMILES | Activity (Canis familiaris [1]) [%] | Activity (Canis familiaris [2]) [%] | Activity (Canis familiaris [3]) [%] | ED75 (Canis familiaris [4]; iv, read-out: ED75) [mg/kg] | Activity (Canis familiaris [5]) [%] | also measured |
| --- | --- | --- | --- | --- | --- | --- |
| CNC(C)(C)c1ccc(C(F)(F)C(F)(F)c2ccc(C)cc2)cc1.Cl | 67 |  |  |  |  |  |
| CC(O)C(=O)O.NCc1ccccc1C(F)(F)C(F)(F)c1ccccc1CN | 71 | 59 | 38 | 2.5 |  |  |
| Cl.NCc1ccccc1C(F)(F)C(F)(F)c1ccccc1 | 98 | 91 | 86 | 0.2 | 81 | Activity (Canis familiaris [6]): 58%; Activity (Canis familiaris [7]): >=80% |
| Cl.Nc1ccccc1C(F)(F)C(F)(F)c1ccccc1 | 10 |  |  |  |  | Activity (Canis familiaris [8]): 26%; ED75 (Canis familiaris [4]): inactive |
| CC(N)c1ccccc1C(F)(F)C(F)(F)c1ccccc1.O=C(O)/C=C\C(=O)O (configuration not stated) | 87 | 82 | 43 | 1.3 |  |  |
| NCc1ccccc1C(F)(F)C(F)(F)c1ccc(F)cc1 | 74 | 52 |  | 3 | 20 |  |
| CC(C)(N)c1cccc(C(F)(F)C(F)(F)c2ccccc2)c1.Cl | 80 | 45 |  | 2.7 |  |  |
| NCc1cc(F)ccc1C(F)(F)C(F)(F)c1ccccc1 |  |  | 48 | 0.5 |  |  |
| C=C[C@H]1CN2CC[C@H]1C[C@@H]2[C@@H](O)c1ccnc2ccc(OC)cc12 [QUINIDINE] | 25 |  |  | 9.4 |  | Activity (Canis familiaris [8]): 89%; Activity (Canis familiaris [9]): 46%; Time (Canis familiaris [10]): 0 ms; Time (Canis familiaris [11]): 8 ms; Time (Canis familiaris [12]): 15 ms; Time (Canis familiaris [13]): 33 ms; Time (Canis familiaris [14]): 36 ms; Time (Canis familiaris [15]): 78 ms; Activity (Canis familiaris [16]): 21 bpm; Activity (Canis familiaris [17]): 24 bpm; Activity (Canis familiaris [18]): 31 bpm |
| Cc1c(CN)cccc1C(F)(F)C(F)(F)c1ccccc1.Cl | 49 |  |  |  |  |  |
| Br.CNCc1cccc(C(F)(F)C(F)(F)c2ccccc2)c1CNC | 92 | 65 | 61 | 1.3 | 30 |  |
| CC(C)(N)c1ccc(C(F)(F)C(F)(F)c2ccccc2)cc1.Cl | 98 | 89 | 75 | 0.6 | 50 | Activity (Canis familiaris [7]): >=80%; Activity (Canis familiaris [19]): 35% |
| Br.FC(F)(c1ccccc1)C(F)(F)c1cccc2c1CNC2 | 51 |  |  | 7 |  | Activity (Canis familiaris [9]): 71% |
| Cc1ccc(C(F)(F)C(F)(F)c2ccc(C(C)(C)N)cc2)cc1.Cl | 88 | 75 |  | 1.4 | 52 | Activity (Canis familiaris [19]): 15% |
